From article PMC4535313 (Bioorganic & medicinal chemistry letters, 2014)
pIC50: −log10 of the molar value.

What was measured:
PLD1 = target: T1, PLD1 (Homo sapiens, UniProt Q13393); test: Cellular PLD1 assay with Calu-1 cells; format: cell-based
T1 sequence (Q13393 1-1074): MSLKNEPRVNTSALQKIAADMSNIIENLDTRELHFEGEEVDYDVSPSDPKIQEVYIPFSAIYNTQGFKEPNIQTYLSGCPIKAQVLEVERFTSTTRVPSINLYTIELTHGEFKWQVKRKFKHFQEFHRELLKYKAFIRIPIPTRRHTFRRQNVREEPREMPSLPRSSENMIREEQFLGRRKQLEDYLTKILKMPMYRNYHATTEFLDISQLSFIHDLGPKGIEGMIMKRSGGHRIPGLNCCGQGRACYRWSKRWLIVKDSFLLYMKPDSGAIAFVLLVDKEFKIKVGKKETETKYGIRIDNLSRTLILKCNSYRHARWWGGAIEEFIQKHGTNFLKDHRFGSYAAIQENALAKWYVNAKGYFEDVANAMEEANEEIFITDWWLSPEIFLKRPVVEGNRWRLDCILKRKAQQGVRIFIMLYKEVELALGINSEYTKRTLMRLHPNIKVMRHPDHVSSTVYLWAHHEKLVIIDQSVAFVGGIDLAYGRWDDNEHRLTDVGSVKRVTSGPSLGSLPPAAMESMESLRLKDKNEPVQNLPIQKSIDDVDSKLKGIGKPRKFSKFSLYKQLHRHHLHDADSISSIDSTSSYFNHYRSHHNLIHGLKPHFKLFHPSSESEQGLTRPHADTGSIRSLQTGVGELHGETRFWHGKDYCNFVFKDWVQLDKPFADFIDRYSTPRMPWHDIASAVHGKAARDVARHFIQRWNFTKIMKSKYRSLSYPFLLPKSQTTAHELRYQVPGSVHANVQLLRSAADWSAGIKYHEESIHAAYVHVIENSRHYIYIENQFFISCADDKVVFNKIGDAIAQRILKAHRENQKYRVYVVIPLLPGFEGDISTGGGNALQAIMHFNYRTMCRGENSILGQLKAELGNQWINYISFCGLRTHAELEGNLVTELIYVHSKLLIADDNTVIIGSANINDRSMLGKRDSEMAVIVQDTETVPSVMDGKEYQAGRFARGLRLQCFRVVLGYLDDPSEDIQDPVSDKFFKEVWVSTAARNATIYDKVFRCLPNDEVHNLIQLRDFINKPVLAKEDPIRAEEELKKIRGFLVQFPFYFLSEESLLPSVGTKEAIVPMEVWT
How it was run: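 Calu-1 cells used for cell-based PLD1 inhibition readout. Each IC50 determined in triplicate.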

[1] = Metabolic stability in rat microsomes; format: in vitro ADME
PLD2 = PLD2 (Homo sapiens, UniProt O14939); conditions: recently reported inhibitors, Fig. 1; cited from earlier work
Sequence of PLD2 (O14939 whole entry, species assumed): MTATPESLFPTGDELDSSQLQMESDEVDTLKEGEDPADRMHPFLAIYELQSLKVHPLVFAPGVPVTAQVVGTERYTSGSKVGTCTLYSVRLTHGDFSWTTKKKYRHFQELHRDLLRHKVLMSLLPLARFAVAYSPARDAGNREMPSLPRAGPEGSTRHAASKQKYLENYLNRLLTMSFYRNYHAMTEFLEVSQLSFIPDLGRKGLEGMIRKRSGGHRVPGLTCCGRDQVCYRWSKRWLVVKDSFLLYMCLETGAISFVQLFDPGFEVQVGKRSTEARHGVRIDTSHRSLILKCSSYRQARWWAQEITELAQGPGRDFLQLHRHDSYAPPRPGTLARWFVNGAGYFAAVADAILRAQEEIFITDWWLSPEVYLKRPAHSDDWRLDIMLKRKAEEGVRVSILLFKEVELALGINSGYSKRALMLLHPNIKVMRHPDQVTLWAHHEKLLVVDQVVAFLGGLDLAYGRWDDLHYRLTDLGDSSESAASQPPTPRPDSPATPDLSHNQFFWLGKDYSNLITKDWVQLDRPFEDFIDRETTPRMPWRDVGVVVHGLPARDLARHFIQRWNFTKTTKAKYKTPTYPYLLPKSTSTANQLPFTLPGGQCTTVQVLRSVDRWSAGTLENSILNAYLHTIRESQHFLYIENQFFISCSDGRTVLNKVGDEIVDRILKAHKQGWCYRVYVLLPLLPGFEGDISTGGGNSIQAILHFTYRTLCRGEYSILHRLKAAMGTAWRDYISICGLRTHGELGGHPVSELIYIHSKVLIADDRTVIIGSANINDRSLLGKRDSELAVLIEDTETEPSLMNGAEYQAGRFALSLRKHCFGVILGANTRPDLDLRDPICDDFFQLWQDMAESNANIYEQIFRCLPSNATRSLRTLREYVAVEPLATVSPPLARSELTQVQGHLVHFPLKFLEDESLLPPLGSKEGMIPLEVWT

Molecule `CC(CNC(=O)c1ccc(F)c(F)c1)N1CCC2(CC1)C(=O)NCN2c1ccccc1` (stereo not drawn) [8f] has a pIC50 (PLD1) of roughly 6.00.

`CC1CC(n2c(=O)[nH]c3ccccc32)CCN1CCNC(=O)c1ccc(F)cc1` (stereo not drawn) [compound 9] showed a Clhep [1] of 70 mL/min/kg.

In the case of `O=C(NCCN1CCC2(CC1)C(=O)NCN2c1cccc(F)c1)c1ccc(F)c(F)c1` [compound 4], the “fold PLD2 selective” value (PLD2) is given as 53 fold.
